Results reported in paper PMC2711989 (Cancer research, 2009).
Where two headings read alike, the source gives them in different places.

How the values were obtained:
BxPC-3 tumor = assay: MicroPET imaging of the BxPC-3 xenograft model; type: in vivo, mice; conditions: for SUVmax in BxPC-3 tumor: mean ± SD, n = 3 animals
[1] = test system: DX3puroβ6 (αvβ6-positive) and DX3puro (αvβ6-negative) xenografts; assay: Biodistribution in the DX3puro/DX3puroβ6 xenograft model; type: in vivo, mice
Outline: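 Each male athymic nude mouse (nu/nu) carried both xenografts: 3 × 10^6 DX3puroβ6 (αvβ6-transduced) and 3 × 10^6 DX3puro (control) melanoma cells in serum-free DMEM, injected s.c. on opposite shoulder flanks. Studies began at a tumor diameter of ∼0.5 cm. Radiotracers (∼15 to 30 μCi) were given in saline/PBS, n = 3 per time point. Uptake was expressed as decay-corrected %ID/g, mean ± SD.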

BxPC-3 xenograft = assay: Biodistribution in the BxPC-3 xenograft model; type: in vivo, mice
Outline: (§1)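 Male athymic nude mice (nu/nu) received 1.5 × 10^6 BxPC-3 cells s.c. in the left shoulder region, in 1:1 serum-free DMEM/MatriGel. Studies began at a tumor diameter of ∼0.5 cm. Radiotracers (∼15 to 30 μCi) were given in saline/PBS, n = 3 per time point. Tumor and tissue radioactivity was expressed as decay-corrected %ID/g, mean ± SD. Significance was tested by two-tailed Student's t-test.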

[2] = Biodistribution in the BxPC-3 xenograft model; type: in vivo, mice; conditions: male, athymic nude (nu/nu), mouse, BxPC-3 tumor, iv, total radioactivity
Outline: as §1

[3] = test system: DX3puroβ6 (αvβ6-positive) and DX3puro (αvβ6-negative) xenografts; conditions: previously seen, cited from earlier work
DX3puroβ6 cell line = assay: Radiotracer cell binding and internalization, DX3puroβ6 cells; type: cell-based, human; conditions: DX3puroβ6, 1 hour, acidic wash buffer pH 2.5, 4°C
Outline: (§2)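 3.75 × 10^6 cells were incubated with 0.2 μCi radiotracer in serum-free medium, pH 7.2, over a time course or for 1 h, n = 4 per cell line per time point. Bound fraction was γ-counted as cell pellet vs supernatant. Acid wash (0.2 mol/L sodium acetate, 0.5 mol/L NaCl, pH 2.5, 4°C) then released surface activity; internalized fraction was pellet vs released activity.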

BxPC-3 cell line = assay: Radiotracer cell binding and internalization, BxPC-3 cells; type: cell-based, human; conditions: BxPC-3, 1 hour, acidic wash buffer pH 2.5, 4°C
Outline: as §2

Structure (SMILES)	SUVmax in BxPC-3 tumor (BxPC-3 tumor; 15min)	SUVmax in BxPC-3 tumor (BxPC-3 tumor; 1 h p.i.)	SUVmax in BxPC-3 tumor (BxPC-3 tumor; 4 h)	maximal αvβ6-positive/-negative xenograft uptake ratio [1]	BxPC-3/blood ratio (BxPC-3 xenograft; 1 h)	BxPC-3/muscle ratio (BxPC-3 xenograft; 1 h)	BxPC-3/pancreas ratio (BxPC-3 xenograft; 1 h)	BxPC-3/blood ratio (BxPC-3 xenograft; 4 h)	BxPC-3/muscle ratio (BxPC-3 xenograft; 4 h)	BxPC-3/pancreas ratio (BxPC-3 xenograft; 4 h)	tissue uptake at 1 h [2]	tissue uptake at 4 h [2]	uptake in αvβ6-positive DX3puroβ6 tumor ([3]; 1 h p.i.)	uptake in αvβ6-positive DX3puroβ6 tumor ([3]; 4 h p.i.)	fraction of bound radioactivity internalized (DX3puroβ6 cell line)	fraction of bound radioactivity internalized (BxPC-3 cell line)	detection of BxPC-3 tumors by PET (BxPC-3 tumor; BxPC-3 xenograft bearing mice)
CC(C)C[C@H](NC(=O)[C@H](CC(=O)O)NC(=O)CNC(=O)[C@H](CCCNC(=N)N)NC(=O)[C@H](CC(C)C)NC(=O)[C@H](CC(N)=O)NC(=O)[C@@H]1CCCN1C(=O)[C@@H](NC(=O)[C@H](C)NC(=O)[C@H](CC(N)=O)NC(=O)CCOCCOCCOCCOCCOCCOCCOCCOCCOCCOCCOCCOCCOCCOCCOCCOCCOCCOCCOCCOCCOCCOCCOCCOCCOCCOCCOCCOCCNC(=O)CCOCCOCCOCCOCCOCCOCCOCCOCCOCCOCCOCCOCCOCCOCCOCCOCCOCCOCCOCCOCCOCCOCCOCCOCCOCCOCCOCCOCCNC(=O)c1ccc(F)cc1)C(C)C)C(=O)N[C@@H](CCC(N)=O)C(=O)N[C@H](C(=O)N[C@@H](CC(C)C)C(=O)N[C@@H](C)C(=O)N[C@@H](CCC(N)=O)C(=O)N[C@@H](CCCCN)C(=O)N[C@H](C(=O)N[C@@H](C)C(=O)N[C@@H](CCCNC(=N)N)C(=O)N[C@H](C(N)=O)[C@@H](C)O)C(C)C)C(C)C [[^18F]FBA-(PEG28)2-A20FMDV2]	0.99 ± 0.18	0.79 ± 0.24	0.59 ± 0.20	9.2 :1	9.0 :1	4.1 :1	5.6 :1	150 :1	4.4 :1	4.4 :1	1.57 ± 0.25 %ID/g	2.08 ± 0.37 %ID/g	–	–	–	–	–
CC(C)C[C@H](NC(=O)[C@H](CC(=O)O)NC(=O)CNC(=O)[C@H](CCCNC(=N)N)NC(=O)[C@H](CC(C)C)NC(=O)[C@H](CC(N)=O)NC(=O)[C@@H]1CCCN1C(=O)[C@@H](NC(=O)[C@H](C)NC(=O)[C@H](CC(N)=O)NC(=O)c1ccc(F)cc1)C(C)C)C(=O)N[C@@H](CCC(N)=O)C(=O)N[C@H](C(=O)N[C@@H](CC(C)C)C(=O)N[C@@H](C)C(=O)N[C@@H](CCC(N)=O)C(=O)N[C@@H](CCCCN)C(=O)N[C@H](C(=O)N[C@@H](C)C(=O)N[C@@H](CCCNC(=N)N)C(=O)N[C@H](C(N)=O)[C@@H](C)O)C(C)C)C(C)C [[^18F]FBA-A20FMDV2, 4-[^18F]fluorobenzoyl A20FMDV2]	0.50 ± 0.22	0.22 ± 0.11	< 0.05	–	3.3 :1	1.3 :1	–	7.0 :1	2.5 :1	9.5 :1	0.69 ± 0.19 %ID/g	0.12 ± 0.03 %ID/g	0.66 ± 0.09 % ID/g	0.06 ± 0.00 % ID/g	less than half	less than half	–
O=C[C@H]([18F])[C@@H](O)[C@H](O)[C@H](O)CO [[^18F]FDG, 2-[^18F]fluoro-2-deoxy-D-glucose, reference compound]	–	0.62 ± 0.13	–	–	–	–	–	–	–	–	–	–	–	–	–	–	failed in all animals to detect the BxPC-3 tumors
